Series [1] is described as follows: Solubility of the compound in PBS/1% DMSO at 10 uM. The format is physicochemical. As to conditions: buffer. In outline:
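Solubility was judged at 10 μM in PBS containing 1% DMSO.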

A short description of series [2]: Cytotoxicity in HEK293 cells after 48 hrs by Cell-titer Glo reagent based assay. The note with it: human, read-out: LD50. In outline:
(§1)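 Cells (HEK293, HepG2 or BEAS2B) exposed to compounds at a range of concentrations for 48 h; viability read by Cell-Titer Glo luminescence. Normalized to DMSO (negative) and 3-dibutylamino-1-(4-hexyl-phenyl)-propan-1-one at 150 μM final in DMSO (positive).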

A short description of series [3]: Cytotoxicity in human HepG2 cells after 48 hrs by Cell-titer Glo reagent based assay. As to conditions: read-out: LD50. In outline: as §1
Series [4] in a line: Cytotoxicity in human BEAS2B cells after 48 hrs by Cell-titer Glo reagent based assay. Also noted: species or system BEAS-2B. The note with it: read-out: LD50. The essentials: as §1
Series [5] relates to Liver. Briefly: Metabolic stability in human liver microsomes assessed as compound remaining at 10 uM after 1 hr by LC-MS/MS analysis. The class given is ADME, microsome. The essentials:
(§2)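 Compound stability was measured in human or mouse liver microsomes as percent remaining after 1 h. Data came from two independent experiments, each run in triplicate.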

Series [6] concerns Liver. Briefly: Metabolic stability in mouse liver microsomes assessed as compound remaining at 10 uM after 1 hr by LC-MS/MS analysis. The class given is ADME, microsome. In outline: as §2
Series [7] can be described thus: Half life in human liver microsomes at 10 uM by LC-MS/MS analysis. The format is ADME, microsome. (In general: Liver microsomes are vesicles of endoplasmic reticulum, rich in cytochrome P450 enzymes.)
The nature of series [8]: (§3) Half life in mouse liver microsomes at 10 uM by LC-MS/MS analysis. The format is ADME, microsome. As to conditions: liver microsomes.
A short description of series [9]: Solubility of the compound in 50% PBS/40% propylene glycol/10% DMSO at 10 uM. The format is physicochemical. The note with it: buffer.
The subject of series [10] is Liver. The description is as §3. The class given is ADME, microsome. The note with it: microsomes, 10 µM.
In series [11] the test system is Mus musculus. Briefly: Neurotoxicity in Swiss Webster mouse assessed as induction of senorimotor impairment at 40 mg/kg, ip administered 10 mins prior to testing and measured for 3 mins at 10 to 60 mins after drug administration by rotarod method. The note with it: in vivo. The class given is toxicity, organism-based. In outline: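 Swiss Webster mice, pre-trained at 15 rpm until they held on for 3 min at three consecutive sessions, were given a single i.p. dose of 40 mg/kg in 10% DMSO/40% propylene glycol/50% PBS. Rotarod at 15 rpm for 3 min at 10, 30 and 60 min after dosing. Falls before 3 min scored as fail, with time of fall recorded. N = 10, mean ± SEM. Vehicle and diazepam 5 mg/kg i.p. controls. Mice rested 2–3 days between doses.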
Background: Falling from the rotarod earlier than controls is read as motor impairment.

Series [12] concerns Mus musculus. The series is described as follows: Neurotoxicity in Swiss Webster mouse assessed as induction of senorimotor impairment at 15 mg/kg administered 10 mins prior to testing and measured for 3 mins at 10 to 60 mins after drug administration by rotarod method. As to conditions: in vivo. The class given is toxicity, organism-based.

Structures are written as SMILES.

This is an account of results in ChEMBL document CHEMBL3992505, “Optimization of substituted imidazobenzodiazepines as novel asthma treatments” (Eur J Med Chem, 2017).

For orientation: half-life means how long it takes for the measured level to halve. Low readings indicate fast loss, high ones slow loss.

For `[2H]C([2H])([2H])Oc1ccc2c(c1)C(=O)N1CCC[C@H]1c1c(C(=O)SC(C)(C)C)ncn1-2`, the solubility result in series [1] was “Insoluble”. Moreover, the results for the CC50 at 48 h in series [2], in series [3] and in series [4] were 16.8 µM, over 100 µM and over 100 µM, respectively.

On to `[2H]C([2H])([2H])Oc1ccc2c(c1)C(=O)N1CCC[C@H]1c1c(C(=O)OC(C(F)(F)F)C(F)(F)F)ncn1-2`, for which the values for the Stability with Liver [5] and in the series with Liver [6] were 77.1% and 62.5%, respectively. Also, the half-life at 10 µM in [7] worked out at 3.4 h; in series [8], 1.82 h. Moreover, the CC50 at 48 h in series [2] was over 200 µM; in series [3], over 400 µM; in series [4] it was over 400 µM. Moreover, the solubility entry in series [9] is listed as “Insoluble”.

`[2H]C([2H])([2H])Oc1ccc2c(c1)C(=O)N1CCC[C@H]1c1c(C(=O)NC(C)(C)C)ncn1-2`: the Stability with Liver [5] is 95.6%; in the series on Liver [6], 9.4%. For the same molecule, the half-life at 10 µM in [7] came out at 7.15 h. Further, in the series on Liver [10], the t1/2 turned out to be 21.5 h. Also, the CC50 at 48 h in [2] was over 200 µM; in series [3], over 400 µM; in series [4], over 400 µM. For the same molecule, the Activity entry in the series on Mus musculus [11] is “Toxic”.

For `COc1ccc2c(c1)C(=O)N1CCC[C@H]1c1c(C(=O)OCC(C)C)ncn1-2`, the figures for the Stability in the series on Liver [5] and in the series on Liver [6] were 77.8% and 13.4%, respectively. For the same molecule, the results for the half-life at 10 µM in series [7] and in series [8] were 2.82 h and 0.325 h, respectively. The CC50 at 48 h in series [2] is over 100 µM; in series [3], over 200 µM; in series [4], over 200 µM. The solubility entry in series [9] is on record as “Insoluble”.

As for `COc1ccc2c(c1)C(=O)N1CCC[C@H]1c1c(C(=O)OC(C)(C)C)ncn1-2`, the Stability with Liver [5] stood at 92.1%; with Liver [6], 16.2%. Further, the half-life at 10 µM in series [7] was 11.9 h; in series [8], 0.402 h. Further, the CC50 at 48 h in series [2] was over 100 µM; in series [3], over 400 µM; in series [4] it was over 200 µM. In addition, the Activity entry in the series on Mus musculus [12] is on record as “Toxic”.

In the case of `COc1ccc2c(c1)C(=O)N1CCC[C@H]1c1c(C(=O)OC(C(F)(F)F)C(F)(F)F)ncn1-2`, the solubility result in [1] and in series [9] was “Insoluble” in each case. Also, the CC50 at 48 h in series [2] was over 200 µM; in series [3], over 400 µM; in series [4], over 400 µM.

Turning to `[2H]C([2H])([2H])Oc1ccc2c(c1)C(=O)N1CCC[C@H]1c1c(C(=O)SCC)ncn1-2`, the solubility result in [1] and in [9] was “Insoluble” throughout. For the same molecule, the CC50 at 48 h in [2], in [3] and in [4] was over 100 µM throughout.

Consider `CCSC(=O)c1ncn2c1[C@@H]1CCCN1C(=O)c1cc(OC)ccc1-2`, for which the solubility result in series [1] and in [9] was “Insoluble” throughout. Further, the CC50 at 48 h in series [2], in series [3] and in series [4] was over 100 µM in each case.

As to `COc1ccc2c(c1)C(=O)N1CCC[C@H]1c1c(C(=O)SC(C)(C)C)ncn1-2`, the solubility entry in series [1] and in series [9] was “Insoluble” throughout. The CC50 at 48 h is 18.8 µM in series [2], over 100 µM in series [3] and over 100 µM in series [4].
